Reference: article PMC10092221 (Journal of Clinical Pharmacology, 2022)
Several values for one entry are separate records, joined by “and”; a condition that tells them apart may be missing. Identical values can stand only once. Like-named read-outs stand apart in the source and are kept apart here.

Columns and labels:
[1] = healthy subjects, used for sample size; cited from earlier work
OATP1B3 = details: cited from earlier work
[2] = format: in vivo, human (healthy subjects); details: for Maximum increase of serum creatinine concentration from baseline: at 24 hours
Summary of the method: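 Blood was drawn from healthy subjects at 0, 2, 4, 8, 24, 48 and 72 h after the day-1 single fasted oral dose: 200 mg in the inhibition cohort, 400 mg in the induction cohort. Creatinine and cystatin C were measured in each sample. Change from baseline was summarized descriptively by time point.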

[3] = Capmatinib/CMN288 pharmacokinetics, inhibition cohort; format: in vivo, human (healthy subjects); details: for AUCinf geometric mean ratio (90%CI) / AUClast geometric mean ratio (90%CI) / Cmax geometric mean ratio (90%CI): itraconazole + capmatinib 200 mg / capmatinib alone
Summary of the method: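 Inhibition cohort of healthy subjects (n = 27): a single fasted oral 200 mg dose on day 1, then a 4-day washout. Itraconazole 200 mg was given daily on days 5–14, and 200 mg test compound was dosed 1 h after the sixth itraconazole dose (day 10). Plasma was sampled serially to 96 h after each dose and assayed by validated LC-MS/MS (LLOQ ≈1.0 ng/mL). Test/reference ratios are antilogged point estimates with 2-sided 90%CIs.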

[4] = Capmatinib/CMN288 pharmacokinetics, induction cohort; format: in vivo, human (healthy subjects); details: for AUC(0-inf): AUCinf; for AUC(0-t): AUClast; for AUCinf geometric mean ratio (90%CI) / AUClast geometric mean ratio (90%CI) / Cmax geometric mean ratio (90%CI): rifampicin + capmatinib 400 mg / capmatinib alone
Summary of the method: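 Healthy subjects (induction cohort, n = 26) received a single fasted oral 400 mg dose on day 1, then a 4-day washout. Rifampicin 600 mg was given daily on days 5–13, with 400 mg test compound coadministered with the sixth dose on day 10. Serial plasma was drawn to 72 h after each dose and frozen <–70°C. Parent and metabolite were measured by validated LC-MS/MS (LLOQ ≈1.0 ng/mL). Ratios are antilogged 90%CIs.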

OATP1B1 = details: cited from earlier work
MATE2K = details: read-out: Ki, MATE2K inhibition; in vitro; ref Novartis data on file; cited from earlier work
MATE1 = details: read-out: Ki, MATE1 inhibition; in vitro; ref Novartis data on file; cited from earlier work
[5] = therapeutic dose 400 mg twice daily, cited from earlier work
Safety assessment = format: in vivo, human (healthy subjects)
[6] = single dose 200 mg capmatinib, inhibition cohort
[7] = single dose 400 mg capmatinib, induction cohort
[8] = capmatinib + itraconazole compared to capmatinib alone
[9] = inhibition cohort, healthy subjects, single oral capmatinib 200 mg + itraconazole 200 mg/day, plasma
[10] = inhibition cohort, healthy subjects, single oral capmatinib 200 mg alone, plasma
[11] = capmatinib + rifampicin compared to capmatinib alone
[12] = human, plasma, po, adjusted geometric mean, induction cohort, healthy subjects, single oral capmatinib 400 mg + rifampicin 600 mg/day, plasma
[13] = human, plasma, po, geometric mean (geometric CV%), induction cohort, healthy subjects, single oral capmatinib 400 mg + rifampicin 600 mg/day, plasma
[14] = human, plasma, po, mean (CV%), induction cohort, healthy subjects, single oral capmatinib 400 mg + rifampicin 600 mg/day, plasma
[15] = induction cohort, healthy subjects, single oral capmatinib 400 mg + rifampicin 600 mg/day, plasma
[16] = induction cohort, healthy subjects, single oral capmatinib 400 mg alone, plasma
[17] = induction cohort N=26 (capmatinib 400 mg, rifampicin 600 mg/day)
[18] = inhibition cohort N=27 (capmatinib 200 mg, itraconazole 200 mg/day)

CNC(=O)c1ccc(-c2cnc3ncc(Cc4ccc5ncccc5c4)n3n2)cc1F [Capmatinib]
Intrasubject coefficient of variation (CV%) for AUC [1]: 22.8% | Intrasubject coefficient of variation (CV%) for Cmax [1]: 29.9% | Substrate of OATP1B3 (OATP1B3): not a substrate | Change in serum creatinine ([2]; after a single dose of capmatinib, 3-day monitoring): transient increase | Time at which serum creatinine returned to baseline [2, 6]: 48 h | Maximum increase of serum creatinine concentration from baseline [2, 6]: 21% | Time at which serum creatinine returned to baseline [2, 7]: 72 h | Maximum increase of serum creatinine concentration from baseline [2, 7]: 27.3% | Change in serum cystatin C concentration ([2]; single dose capmatinib 200 or 400 mg, both cohorts, 3-day monitoring): no change | Increase of geometric mean AUCinf with itraconazole [3, 8]: 42% | Increase of geometric mean AUClast with itraconazole [3, 8]: 41% | AUC(0-t) ([3]; human, plasma, po, 200 mg): 5430 ng·h/mL | AUC(0-inf) ([3]; human, plasma, po, AUCinf, geometric mean (geometric CV%), inhibition cohort, healthy subjects, single oral capmatinib 200 mg + itraconazole 200 mg/day, plasma): 7450 ng·h/mL | Cmax ([3]; human, plasma, po, adjusted geometric mean, inhibition cohort, healthy subjects, single oral capmatinib 200 mg + itraconazole 200 mg/day, plasma): 1300 ng/mL | Cmax ([3]; human, plasma, po, geometric mean (geometric CV%), inhibition cohort, healthy subjects, single oral capmatinib 200 mg + itraconazole 200 mg/day, plasma): 1290 ng/mL | Cmax ([3]; human, plasma, po, mean (CV%), inhibition cohort, healthy subjects, single oral capmatinib 200 mg + itraconazole 200 mg/day, plasma): 1410 ng/mL | AUCinf, adjusted geometric mean [3, 9]: 7360 ng·h/mL | AUCinf, mean (CV%) [3, 9]: 7680 (24.3) ng · h/mL | AUClast, adjusted geometric mean [3, 9]: 7340 ng·h/mL | AUClast, mean (CV%) [3, 9]: 7660 (24.5) ng · h/mL | CL/F, geometric mean (geometric CV%) [3, 9]: 26.8 (26.4) L/h | CL/F, mean (CV%) [3, 9]: 27.8 (28.1) L/h | t1/2, geometric mean (geometric CV%) [3, 9]: 6.05 (31.3) h | t1/2, mean (CV%) [3, 9]: 6.34 (32.8) h | tmax, median (range) [3, 9]: 2.00 (0.495–4.01) h | AUCinf, geometric mean (geometric CV%) [3, 10]: 5280 (30.6) ng · h/mL | AUClast, adjusted geometric mean [3, 10]: 5220 ng·h/mL | AUClast, geometric mean (geometric CV%) [3, 10]: 5220 (30.6) ng · h/mL | CL/F, geometric mean (geometric CV%) [3, 10]: 37.9 (30.6) L/h | CL/F, mean (CV%) [3, 10]: 39.6 (33.4) L/h | Cmax, adjusted geometric mean [3, 10]: 1260 ng/mL | Cmax, geometric mean (geometric CV%) [3, 10]: 1260 (46.9) ng/mL | Cmax, mean (CV%) [3, 10]: 1380 (40.4) ng/mL | Tmax, median [3, 10]: 1.00 h | tmax, median (range) [3, 10]: 1.00 (0.505–4.00) h | AUCinf geometric mean ratio (90%CI) [3]: 1.42 (1.33–1.52) | AUClast geometric mean ratio (90%CI) [3]: 1.41 (1.29–1.53) | Cmax geometric mean ratio (90%CI) [3]: 1.03 (0.866–1.22) | AUCinf geometric mean ratio (90%CI) ([3]; listed as capmatinib): 1.42 | AUClast geometric mean ratio (90%CI) ([3]; listed as capmatinib): 1.41 | Cmax geometric mean ratio (90%CI) ([3]; listed as capmatinib): 1.03 | Tmax median difference (minimum to maximum differences) ([3]; itraconazole + capmatinib 200 mg vs capmatinib alone): 0.489 (–3.02 to 3.00) h | Decrease of geometric mean AUCinf with rifampicin [4, 11]: 66.5% and 67% | Decrease of geometric mean AUClast with rifampicin [4, 11]: 67.8% | Decrease of geometric mean Cmax with rifampicin [4, 11]: 55.9% and 55% | Tmax ([4]; human, plasma, po, 400 mg): 0.994 h | AUC(0-inf) [4, 12]: 3850 ng·h/mL | AUC(0-inf) [4, 13]: 3890 ng·h/mL | AUC(0-inf) [4, 14]: 4050 ng·h/mL | AUC(0-t) [4, 12]: 3720 ng·h/mL | AUC(0-t) [4, 13]: 3720 ng·h/mL | AUC(0-t) [4, 14]: 3860 ng·h/mL | Cmax [4, 12]: 1350 ng/mL | Cmax [4, 13]: 1350 ng/mL | half-life ([4]; human, plasma, po, t1/2, mean (CV%), induction cohort, healthy subjects, single oral capmatinib 400 mg + rifampicin 600 mg/day, plasma): 11.1 h | CL/F, geometric mean (geometric CV%) [4, 15]: 103 (29.4) L/h | CL/F, mean (CV%) [4, 15]: 107 (26.1) L/h | Cmax, mean (CV%) [4, 15]: 1460 (43.4) ng/mL | t1/2, geometric mean (geometric CV%) [4, 15]: 10.3 (40.8) h | tmax, median (range) [4, 15]: 0.994 (0.478–2.00) h | CL/F, geometric mean (geometric CV%) [4, 16]: 35.4 (24.3) L/h | CL/F, mean (CV%) [4, 16]: 36.4 (23.7) L/h | tmax, median (range) [4, 16]: 0.994 (0.461–3.00) h | AUCinf geometric mean ratio (90%CI) [4]: 0.335 (0.300–0.374) | AUClast geometric mean ratio (90%CI) [4]: 0.322 (0.294–0.353) | Cmax geometric mean ratio (90%CI) [4]: 0.441 (0.387–0.502) | AUCinf geometric mean ratio (90%CI) ([4]; listed as capmatinib): 0.335 | AUClast geometric mean ratio (90%CI) ([4]; listed as capmatinib): 0.322 | Cmax geometric mean ratio (90%CI) ([4]; listed as capmatinib): 0.441 | Substrate of OATP1B1 (OATP1B1): not a substrate | Ki (MATE2K): 290 nM | Ki (MATE1): 280 nM | Cmax ([5]; read-out: Steady-state Cmax, total): 11.6 µM | Steady-state Cmax, unbound ([5]; unbound): 0.464 µM | Deaths (Safety assessment; either treatment cohort): No deaths were reported | Serious AEs (Safety assessment; either treatment cohort): No serious AEs were reported | AEs suspected to be related to the study treatment (any grade) (Safety assessment; [17]): 10 subjects | Discontinued study treatment due to AEs (Safety assessment; [17]): 1 subjects | AEs suspected to be related to the study treatment (any grade) (Safety assessment; [18]): 13 subjects | Amylase increased, grade 3 (Safety assessment; [18]): 1 subjects
